In brackets after ≈: the same amount, converted by molar mass.
What was measured:
Type in all cases: functional
[1] = system: Staphylococcus aureus; assay: Antibacterial activity against Staphylococcus aureus ATCC 29213 harboring FtsZ 128 mutation after 20 hrs; conditions: ATCC 29213, 20 h
How it was run: (§1)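 Broth microdilution MIC per CLSI guidelines, compounds dissolved in DMSO. Resistant mutants were selected by serial passage of ATCC 29213 in LB at 37 °C with shaking at 250 rpm. Each 20 h culture started at half the MIC, and the concentration was doubled at each transfer. Growth inhibition was read by eye, in duplicate.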

[2] = system: Staphylococcus aureus; assay: Antibacterial activity against Staphylococcus aureus ATCC 29213 harboring FtsZ 64 mutation after 20 hrs; conditions: ATCC 29213, 20 h; how it was run: as §1
[3] = system: Staphylococcus aureus; assay: Antibacterial activity against Staphylococcus aureus ATCC 29213 by broth microdilution assay
How it was run: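 Broth microdilution per CLSI guidelines; compounds dissolved in DMSO; single agents tested; growth inhibition read by eye; run in duplicate (table footnote states at least triplicates).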

[4] = system: Staphylococcus aureus; assay: Antibacterial activity against multidrug-resistant Staphylococcus aureus isolate 231 by broth microdilution assay
How it was run: (§2)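 Broth microdilution MIC per CLSI guidelines against clinical MRSA isolates, for β-lactams and test compound alone and in combination. Compounds were dissolved in DMSO. Growth was read by eye, in duplicate. FIC index = FIC(compound) + FIC(drug); synergy defined as FIC index ≤0.5.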

[5] = system: Staphylococcus aureus; assay: Antibacterial activity against multidrug-resistant Staphylococcus aureus isolate 3332 by broth microdilution assay; how it was run: as §2
[6] = system: Staphylococcus aureus; assay: Synergistic antibacterial activity against multidrug-resistant Staphylococcus aureus isolate 2919 in presence of amoxicillin by broth microdilution assay
How it was run: (§3)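 CLSI broth microdilution on clinical MRSA isolates. MICs were measured for the β-lactam alone, the test agent alone and the two combined. Compounds were dissolved in DMSO, and growth inhibition was scored by eye. FIC index is the sum, over both agents, of MIC in combination divided by MIC alone. An FIC index ≤0.5 was taken as synergy.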

[7] = system: Staphylococcus aureus; assay: Synergistic antibacterial activity against multidrug-resistant Staphylococcus aureus isolate 3580 in presence of amoxicillin by broth microdilution assay
[8] = system: Staphylococcus aureus; assay: Synergistic antibacterial activity against multidrug-resistant Staphylococcus aureus isolate 774 in presence of amoxicillin by broth microdilution assay
[9] = system: Staphylococcus aureus; assay: Synergistic antibacterial activity against multidrug-resistant Staphylococcus aureus isolate 200 in presence of amoxicillin by broth microdilution assay
How it was run: (§4)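 Clinical MRSA isolate panel; compound and β-lactam tested alone and in combination by CLSI broth microdilution, compounds dissolved in DMSO, growth inhibition scored by eye, run in duplicate. FIC index = FIC(compound) + FIC(drug), each the MIC in combination divided by the MIC alone; an index ≤ 0.5 was called synergy.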

[10] = system: Staphylococcus aureus; assay: Synergistic antibacterial activity against multidrug-resistant Staphylococcus aureus isolate 200 in presence of methicillin by broth microdilution assay; how it was run: as §4
[11] = system: Staphylococcus aureus; assay: Synergistic antibacterial activity against multidrug-resistant Staphylococcus aureus isolate 3589 in presence of cloxacillin by broth microdilution assay
[12] = system: Staphylococcus aureus; assay: Synergistic antibacterial activity against multidrug-resistant Staphylococcus aureus isolate 3332 in presence of cefuroxime by broth microdilution assay; how it was run: as §3
[13] = system: Staphylococcus aureus; assay: Synergistic antibacterial activity against multidrug-resistant Staphylococcus aureus isolate 2895 in presence of cefuroxime by broth microdilution assay; how it was run: as §3
[14] = system: Staphylococcus aureus; assay: Synergistic antibacterial activity against multidrug-resistant Staphylococcus aureus isolate 3589 in presence of meropenem by broth microdilution assay
[15] = system: Staphylococcus aureus; assay: Synergistic antibacterial activity against multidrug-resistant Staphylococcus aureus isolate 3411 in presence of meropenem by broth microdilution assay
[16] = system: Staphylococcus aureus; assay: Synergistic antibacterial activity against multidrug-resistant Staphylococcus aureus isolate 2516 in presence of meropenem by broth microdilution assay; how it was run: as §3
[17] = system: Staphylococcus aureus; assay: Synergistic antibacterial activity against multidrug-resistant Staphylococcus aureus isolate 1717 in presence of meropenem by broth microdilution assay; how it was run: as §4
[18] = system: Staphylococcus aureus; assay: Synergistic antibacterial activity against multidrug-resistant Staphylococcus aureus isolate 358 in presence of meropenem by broth microdilution assay
[19] = system: Staphylococcus aureus; assay: Synergistic antibacterial activity against multidrug-resistant Staphylococcus aureus isolate 85 in presence of meropenem by broth microdilution assay
[20] = system: Staphylococcus aureus; assay: Synergistic antibacterial activity against multidrug-resistant Staphylococcus aureus isolate 2490 assessed as fractional Inhibitory concentration index in presence of amoxicillin by broth microdilution assay
How it was run: (§5)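 CLSI broth microdilution run on clinical MRSA isolates with each β-lactam alone, the test agent alone, and the two combined; agents dissolved in DMSO. Growth inhibition was read by eye. FIC index = FIC(compound) + FIC(β-lactam), where each FIC is the MIC in combination divided by the MIC alone. An index ≤0.5 was taken as synergy.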

[21] = system: Staphylococcus aureus; assay: Synergistic antibacterial activity against multidrug-resistant Staphylococcus aureus isolate 254 assessed as fractional Inhibitory concentration index in presence of amoxicillin by broth microdilution assay
[22] = system: Staphylococcus aureus; assay: Synergistic antibacterial activity against multidrug-resistant Staphylococcus aureus isolate 231 assessed as fractional Inhibitory concentration index in presence of amoxicillin by broth microdilution assay; how it was run: as §5
[23] = system: Staphylococcus aureus; assay: Synergistic antibacterial activity against multidrug-resistant Staphylococcus aureus isolate 1136 assessed as fractional Inhibitory concentration index in presence of amoxicillin by broth microdilution assay; how it was run: as §5
[24] = system: Staphylococcus aureus; assay: Synergistic antibacterial activity against multidrug-resistant Staphylococcus aureus isolate 2895 assessed as fractional Inhibitory concentration index in presence of amoxicillin by broth microdilution assay
[25] = system: Staphylococcus aureus; assay: Synergistic antibacterial activity against multidrug-resistant Staphylococcus aureus isolate 3580 assessed as fractional Inhibitory concentration index in presence of amoxicillin by broth microdilution assay
[26] = system: Staphylococcus aureus; assay: Synergistic antibacterial activity against multidrug-resistant Staphylococcus aureus isolate 200 assessed as fractional Inhibitory concentration index in presence of amoxicillin by broth microdilution assay; how it was run: as §5
[27] = system: Staphylococcus aureus; assay: Synergistic antibacterial activity against multidrug-resistant Staphylococcus aureus isolate 358 assessed as fractional Inhibitory concentration index in presence of methicillin by broth microdilution assay
[28] = system: Staphylococcus aureus; assay: Synergistic antibacterial activity against multidrug-resistant Staphylococcus aureus isolate 2490 assessed as fractional Inhibitory concentration index in presence of cloxacillin by broth microdilution assay; how it was run: as §5
[29] = system: Staphylococcus aureus; assay: Synergistic antibacterial activity against multidrug-resistant Staphylococcus aureus isolate 231 assessed as fractional Inhibitory concentration index in presence of cloxacillin by broth microdilution assay; how it was run: as §5
[30] = system: Staphylococcus aureus; assay: Synergistic antibacterial activity against multidrug-resistant Staphylococcus aureus isolate 200 assessed as fractional Inhibitory concentration index in presence of cloxacillin by broth microdilution assay; how it was run: as §5
[31] = system: Staphylococcus aureus; assay: Synergistic antibacterial activity against multidrug-resistant Staphylococcus aureus isolate 1449 assessed as fractional Inhibitory concentration index in presence of cloxacillin by broth microdilution assay; how it was run: as §5
[32] = system: Staphylococcus aureus; assay: Synergistic antibacterial activity against multidrug-resistant Staphylococcus aureus isolate 1344 assessed as fractional Inhibitory concentration index in presence of cefuroxime by broth microdilution assay; how it was run: as §5
[33] = system: Staphylococcus aureus; assay: Synergistic antibacterial activity against multidrug-resistant Staphylococcus aureus isolate 2901 assessed as fractional Inhibitory concentration index in presence of meropenem by broth microdilution assay
[34] = system: Staphylococcus aureus; assay: Synergistic antibacterial activity against multidrug-resistant Staphylococcus aureus isolate 2224 assessed as fractional Inhibitory concentration index in presence of meropenem by broth microdilution assay; how it was run: as §5
[35] = system: Staphylococcus aureus; assay: Synergistic antibacterial activity against multidrug-resistant Staphylococcus aureus isolate 3580 assessed as fractional Inhibitory concentration index in presence of meropenem by broth microdilution assay

Work on CCCCCCCCCNc1ccc(F)c(C(N)=O)c1F yielded an MIC [1] of 128 µg/mL (≈ 429 µM), an MIC [2] of 64 µg/mL (≈ 214 µM) and an MIC [3] of 3.1 µM (≈ 0.925 µg/mL). It also gave an MIC [4] of 8 µg/mL (≈ 26.8 µM), an MIC [5] of 16 µg/mL (≈ 53.6 µM) and an MIC [6] of 8 µg/mL. For the same molecule, the MIC [7] was 8 µg/mL, the MIC [8] was 8 µg/mL and the MIC [9] was 8 µg/mL. For the same molecule, the MIC [10] was 4 µg/mL, the MIC [11] was 2 µg/mL and the MIC [12] was 2 µg/mL. It also gave an MIC [13] of 4 µg/mL, an MIC [14] of 4 µg/mL and an MIC [15] of 4 µg/mL. The MIC [16] was 4 µg/mL, the MIC [17] was 2 µg/mL and the MIC [18] was 16 µg/mL. For the same molecule, the MIC [19] was 8 µg/mL, the “fractional inhibitory concentration index (FICI)” value [20] was 0.6 and the “fractional inhibitory concentration index (FICI)” value [21] was 0.6. The “fractional inhibitory concentration index (FICI)” value [22] was 0.5, the “fractional inhibitory concentration index (FICI)” value [23] was 1 and the “fractional inhibitory concentration index (FICI)” value [24] was 1.1. For the same molecule, the “fractional inhibitory concentration index (FICI)” value [25] was 0.3, the “fractional inhibitory concentration index (FICI)” value [26] was 0 and the “fractional inhibitory concentration index (FICI)” value [27] was 0.3. The “fractional inhibitory concentration index (FICI)” value [28] was 0.6, the “fractional inhibitory concentration index (FICI)” value [29] was 0.3 and the “fractional inhibitory concentration index (FICI)” value [30] was 1. The “fractional inhibitory concentration index (FICI)” value [31] was 0.6, the “fractional inhibitory concentration index (FICI)” value [32] was 0.3 and the “fractional inhibitory concentration index (FICI)” value [33] was 4. For the same molecule, the “fractional inhibitory concentration index (FICI)” value [34] was 4 and the “fractional inhibitory concentration index (FICI)” value [35] was 1.3.
